Results from ChEMBL document CHEMBL1275307, “Design, synthesis and biological evaluation of 1,3,4-oxadiazole derivatives” (2010).

Tests used:
Type in all cases: functional
[1] = tested on: Staphylococcus epidermidis; assay: Antimicrobial activity against Staphylococcus epidermidis ATCC 12228 after 24 hrs by disk diffusion method
In short: (§1)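 Paper discs (6.25 mm diameter; Whatman no.1, dry-heat sterilized 140 °C, 1 h) soaked in test compound at a known concentration, placed on nutrient agar seeded with organism; solvent and growth controls plus ciprofloxacin standard included. Plates inverted, incubated 24 h at 37 °C; inhibition zone diameters measured and compared with controls.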

Staphylococcus aureus = assay: Antimicrobial activity against Staphylococcus aureus ATCC 25923 after 24 hrs by disk diffusion method; in short: as §1
Escherichia coli = assay: Antimicrobial activity against Escherichia coli MTCC 443 after 24 hrs by disk diffusion method; in short: as §1

S=c1[nH]nc(-c2ccccc2)o1
inhibition zone (IZ) [1]: 18 mm | inhibition zone (IZ) (Staphylococcus aureus): 22 mm | inhibition zone (IZ) (Escherichia coli): 20 mm

CC(=O)Oc1ccccc1-c1nnc(S)o1
inhibition zone (IZ) [1]: 26 mm | inhibition zone (IZ) (Staphylococcus aureus): 24 mm | inhibition zone (IZ) (Escherichia coli): 25 mm

Cc1ccc(-c2nnc(S)o2)cc1
inhibition zone (IZ) [1]: 16 mm | inhibition zone (IZ) (Staphylococcus aureus): 20 mm | inhibition zone (IZ) (Escherichia coli): 19 mm

Sc1nnc(-c2cccnc2)o1
inhibition zone (IZ) [1]: 26 mm | inhibition zone (IZ) (Staphylococcus aureus): 25 mm | inhibition zone (IZ) (Escherichia coli): 21 mm

Cc1ccc(-c2nnc(-c3ccccc3O)o2)cc1
inhibition zone (IZ) [1]: 22 mm | inhibition zone (IZ) (Staphylococcus aureus): 20 mm | inhibition zone (IZ) (Escherichia coli): 19 mm

Cc1ccccc1-c1nnc(-c2ccccc2O)o1
inhibition zone (IZ) [1]: 24 mm | inhibition zone (IZ) (Staphylococcus aureus): 23 mm | inhibition zone (IZ) (Escherichia coli): 23 mm

Oc1ccccc1-c1nnc(-c2ccccc2)o1
inhibition zone (IZ) [1]: 18 mm | inhibition zone (IZ) (Staphylococcus aureus): 21 mm | inhibition zone (IZ) (Escherichia coli): 19 mm

c1ccc(-c2nnc(-c3cccnc3)o2)cc1
inhibition zone (IZ) [1]: 25 mm | inhibition zone (IZ) (Staphylococcus aureus): 24 mm | inhibition zone (IZ) (Escherichia coli): 24 mm

Oc1ccccc1-c1nnc(Cc2ccc3ccccc3c2)o1
inhibition zone (IZ) [1]: 25 mm | inhibition zone (IZ) (Staphylococcus aureus): 23 mm | inhibition zone (IZ) (Escherichia coli): 21 mm

Oc1ccccc1-c1nnc(S)o1
inhibition zone (IZ) [1]: 22 mm | inhibition zone (IZ) (Staphylococcus aureus): 24 mm | inhibition zone (IZ) (Escherichia coli): 18 mm

O=C(O)c1cn(C2CC2)c2cc(N3CCNCC3)c(F)cc2c1=O [CIPROFLOXACIN]
inhibition zone (IZ) [1]: 30 mm | inhibition zone (IZ) (Staphylococcus aureus): 29 mm
